Data as given in ChEMBL document CHEMBL1153083, “Antiprotozoal, anticancer and antimicrobial activities of dihydroartemisinin acetal dimers and monomers” (Bioorg Med Chem, 2009).
Active and inactive are the calls of the source. The rule behind the calls is not given here.

Assays:
[1] = Selectivity index, ratio of TC50 for african green monkey (Cercopithecus aethiops) Vero cells to IC50 for Plasmodium falciparum W2; type: toxicity, cell-based
[2] = Selectivity index, ratio of TC50 for african green monkey (Cercopithecus aethiops) Vero cells to IC50 for Plasmodium falciparum D6; type: toxicity, cell-based
SK-MEL = experiment: Cytotoxicity against human SK-MEL cells after 48 hrs by neutral red assay; type: functional, cell-based
Procedure, shortened: (§1)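 Cells seeded at 25,000 per well and incubated 24 h, then exposed to samples for 48 h. Viable cells were counted by neutral red, with DMSO as vehicle control. IC50 or TC50 values were derived from logarithmic plots of growth inhibition versus concentration.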

KB = experiment: Cytotoxicity against human KB cells after 48 hrs by neutral red assay; type: functional, cell-based; procedure, shortened: as §1
Plasmodium falciparum [3] = experiment: Antiplasmodial activity against Plasmodium falciparum D6 infected in RBCs by parasitic LDH release assay; type: functional, organism-based
Procedure, shortened: (§2)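 Infected erythrocytes at 2% parasitemia and 2% hematocrit, in RPMI 1640 with 10% human serum and amikacin 60 μg/mL, were exposed to serial dilutions under N2/O2/CO2 (90:5:5) at 37°C for 72 h. LDH was read with Malstat reagent (30 min), then NBT/PES in the dark (60 min), stopped with 5% acetic acid, at 650 nm. IC50 came from percent growth dose-response curves.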

[4] = test system: Mycobacterium intracellulare; experiment: Antibacterial activity against Mycobacterium intracellular ATCC 23068 by Franzblau method; type: functional, organism-based
Plasmodium falciparum [5] = experiment: Antiplasmodial activity against Plasmodium falciparum W2 infected in RBCs by parasitic LDH release assay; type: functional, organism-based; procedure, shortened: as §2
Pseudomonas aeruginosa = experiment: Antibacterial activity against Pseudomonas aeruginosa ATCC 27853 by modified CLSI/NCCLS method; type: functional, organism-based
Candida albicans = experiment: Antifungal activity against Candida albicans ATCC 90028 by modified CLSI/NCCLS method; type: functional, organism-based
[6] = (§3) Toxicity against african green monkey Vero cells after 48 hrs by neutral red assay; type: cell-based; settings: chlorocebus sabaeus, Vero cells; read-out: TC50; procedure, shortened: as §1
Leishmania donovani = experiment: Antileishmanial activity against Leishmania donovani promastigotes after 48 hrs by alamar blue assay; type: functional, organism-based
BT-549 = experiment: Cytotoxicity against human BT549 cells after 48 hrs by neutral red assay; type: functional, cell-based; procedure, shortened: as §1
Aspergillus fumigatus = experiment: Antifungal activity against Aspergillus fumigatus ATCC 90906 by modified CLSI/NCCLS method; type: functional, organism-based
Escherichia coli = experiment: Antibacterial activity against Escherichia coli ATCC 35218 by modified CLSI/NCCLS method; type: functional, organism-based
Staphylococcus aureus = experiment: Antibacterial activity against methicillin-resistant Staphylococcus aureus ATCC 43300 by modified CLSI/NCCLS method; type: functional, organism-based
SK-OV-3 = experiment: Cytotoxicity against human SKOV3 cells after 48 hrs by neutral red assay; type: functional, cell-based; procedure, shortened: as §1
Cryptococcus neoformans = experiment: Antifungal activity against Cryptococcus neoformans ATCC 90113 by modified CLSI/NCCLS method; type: functional, organism-based
[7] = Toxicity against pig LLC-PK11 cells after 48 hrs by neutral red assay; type: cell-based, Sus scrofa; settings: for TC50: llc-pk11, 48 h; for CC50 at 48 h: LLC-PK11 cells, read-out: TC50; procedure, shortened: as §1
[8] = Toxicity against african green monkey Vero cells; type: cell-based; settings: chlorocebus sabaeus; procedure, shortened: as §1
Nakaseomyces glabratus = experiment: Antifungal activity against Candida glabrata ATCC 90030 by modified CLSI/NCCLS method; type: functional, organism-based
Pichia kudriavzevii = experiment: Antifungal activity against Candida krusei ATCC 6258 by modified CLSI/NCCLS method; type: functional, organism-based; settings: Pichia kudriavzevii, ATCC 6258; read-out: IC50
Vero = experiment: as §3; type: cell-based; settings: chlorocebus sabaeus, vero, 48 h; procedure, shortened: as §1
[9] = Homo sapiens, KB, 48 h, read-out: IC50
[10] = Homo sapiens, BT-549, 48 h, read-out: IC50
[11] = Mycobacterium intracellulare, ATCC 23068, read-out: IC50
[12] = Leishmania donovani, 48 h, read-out: IC50
[13] = Homo sapiens, SK-MEL, 48 h, read-out: IC50
[14] = Candida albicans, ATCC 90028, read-out: IC50
[15] = Aspergillus fumigatus, ATCC 90906, read-out: IC50

SMILES | selectivity ratio [1] | selectivity ratio [2] | IC50 (KB; [9]) [µM] | IC50 (Plasmodium falciparum [3]) [µM] | IC50 [4] | IC50 (Plasmodium falciparum [5]) [µM] | CC50 at 48 h [6] [µM] | IC50 (BT-549; [10]) [µM] | IC50 (Aspergillus fumigatus) | IC50 (Staphylococcus aureus) | IC50 (SK-OV-3; sk-ov-3) | IC50 (Cryptococcus neoformans) [µM] | CC50 [8] [µM] | IC50 (Leishmania donovani; [12]) [µM] | IC50 (Nakaseomyces glabratus) | IC50 (Pichia kudriavzevii) [µM] | IC50 (SK-MEL; [13]) [µM] | IC50 (Candida albicans; [14]) [µM] | IC90 (Leishmania donovani; Leishmania donovani, 48 h) [µM] | CC50 at 48 h [7] [µM] | other results
C[C@H]1[C@@H](OC/C=C\CO[C@H]2O[C@@H]3O[C@@]4(C)CC[C@H]5[C@H](C)CC[C@@H]([C@H]2C)[C@@]35OO4)O[C@@H]2O[C@@]3(C)CC[C@H]4[C@H](C)CC[C@@H]1[C@@]24OO3 | 116 | 113 | 0.32 | 0.0063 | Not Active | 0.0061 | 0.18 | 1.53 | Not Active | Not Active | Not Active | 24.2 | – | – | – | – | – | – | – | – | IC50 (SK-MEL; sk-mel): Not Active; IC50 (Pseudomonas aeruginosa): Not Active; IC50 (Candida albicans): Not Active; IC50 (Leishmania donovani): Not Active; IC90 (Leishmania donovani): inactive; IC50 (Escherichia coli): Not Active; TC50 [7]: Non-toxic
CC1=CO[C@@H]2O[C@]3(C)CC[C@H]4[C@H](C)CC[C@@H]1[C@@]24OO3 [ANHYDRODIHYDROARTEMISININ] | > 70 | > 113 | – | 0.0158 | – | 0.0255 | – | – | Not Active | Not Active | – | 0.3 | > 1.79 | 30 | Not Active | 56.3 | – | – | – | – | IC50 [4, 11]: 56.3 µM; IC50 (Candida albicans): Not Active; IC90 (Leishmania donovani): inactive
C=C[C@@H](CO[C@H]1O[C@@H]2O[C@@]3(C)CC[C@H]4[C@H](C)CC[C@@H]([C@H]1C)[C@@]24OO3)O[C@H]1O[C@@H]2O[C@@]3(C)CC[C@H]4[C@H](C)CC[C@@H]([C@H]1C)[C@@]24OO3 | 30 | 32 | 0.27 | 0.0242 | Not Active | 0.0258 | 0.43 | 2.58 | – | Not Active | Not Active | 6.44 | – | 20.9 | – | – | 12.9 | 1.45 | 62.8 | > 16.1 | IC50 (Pseudomonas aeruginosa): Not Active; IC50 (Aspergillus fumigatus; [15]): 16.1 µM; IC50 (Escherichia coli): Not Active
O=C(O)c1cn(C2CC2)c2cc(N3CCNCC3)c(F)cc2c1=O [CIPROFLOXACIN] | – | – | – | – | – | – | – | – | – | – | – | – | – | – | – | – | – | – | – | – | IC50 [4, 11]: 1.27 µM
N=C(N)c1ccc(OCCCCCOc2ccc(C(=N)N)cc2)cc1 [PENTAMIDINE] | – | – | – | – | – | – | – | – | – | – | – | – | – | 2.8 | – | – | – | – | 6.4 | – | –
C[C@H]1[C@@H](O[C@@H](CO[C@H]2O[C@@H]3O[C@@]4(C)CC[C@H]5[C@H](C)CC[C@@H]([C@H]2C)[C@@]35OO4)[C@H](O)CO)O[C@@H]2O[C@@]3(C)CC[C@H]4[C@H](C)CC[C@@H]1[C@@]24OO3 | 59 | 71 | – | 0.0117 | – | 0.014 | – | – | – | – | Not Active | 0.53 | – | 6.4 | – | – | – | 0.92 | 29.7 | – | IC50 (SK-MEL; sk-mel): Not Active; IC50 (KB; kb): Not Active; IC50 [4, 11]: 15.3 µM; IC50 (Pseudomonas aeruginosa): Not Active; TC50 (Vero): Not Active; IC50 (BT-549; bt-549): Not Active; IC50 (Aspergillus fumigatus; [15]): 7.64 µM; IC50 (Escherichia coli; Escherichia coli, ATCC 35218, read-out: IC50): 7.64 µM; IC50 (Staphylococcus aureus; Staphylococcus aureus, ATCC 43300, read-out: IC50): 22.9 µM; TC50 [7]: Not Active
CC(=O)O[C@H]1C(=O)[C@@]2(C)[C@H]([C@H](OC(=O)c3ccccc3)[C@]3(O)C[C@H](OC(=O)[C@H](O)[C@@H](NC(=O)c4ccccc4)c4ccccc4)C(C)=C1C3(C)C)[C@]1(OC(C)=O)CO[C@@H]1C[C@@H]2O [PACLITAXEL] | – | – | – | – | – | – | 0.53 | – | – | – | – | – | – | – | – | – | 4.1 | – | – | 4.39 | –
C[C@@H]1[C@H](O)[C@@H](C)/C=C/C=C/C=C/C=C/C=C/C=C/C=C/[C@H](O[C@@H]2O[C@H](C)[C@@H](O)[C@H](N)[C@@H]2O)C[C@@H]2O[C@](O)(C[C@@H](O)C[C@@H](O)[C@H](O)CC[C@@H](O)C[C@@H](O)CC(=O)O[C@H]1C)C[C@H](O)[C@H]2C(=O)O [AMPHOTERICIN B] | – | – | – | – | – | – | – | – | – | – | – | 0.78 | – | – | – | 0.85 | – | 0.37 | 0.4 | – | IC50 (Nakaseomyces glabratus; Nakaseomyces glabratus, ATCC 90030, read-out: IC50): 0.46 µM; IC50 (Aspergillus fumigatus; [15]): 1.12 µM
C[C@H]1[C@@H](OCC(=O)CO[C@H]2O[C@@H]3O[C@@]4(C)CC[C@H]5[C@H](C)CC[C@@H]([C@H]2C)[C@@]35OO4)O[C@@H]2O[C@@]3(C)CC[C@H]4[C@H](C)CC[C@@H]1[C@@]24OO3 | 44 | 49 | 0.24 | 0.0053 | Not Active | 0.0058 | > 8.03 | 0.24 | – | Not Active | Not Active | 0.88 | – | 7.4 | Not Active | 0.88 | 0.56 | 2.41 | 38.5 | 0.1 | IC50 (Aspergillus fumigatus; [15]): 32.1 µM
C[C@H]1[C@@H](OCC(O)CO[C@H]2O[C@@H]3O[C@@]4(C)CC[C@H]5[C@H](C)CC[C@@H]([C@H]2C)[C@@]35OO4)O[C@@H]2O[C@@]3(C)CC[C@H]4[C@H](C)CC[C@@H]1[C@@]24OO3 (stereo partly specified) | 100 | 34 | 0.26 | 0.0112 | Not Active | 0.0038 | 5.6 | 0.48 | Not Active | Not Active | Not Active | 0.32 | – | 12.8 | Not Active | 0.4 | 8 | 0.8 | 47.9 | 0.15 | –
C[C@H]1[C@@H](O)O[C@@H]2O[C@@]3(C)CC[C@H]4[C@H](C)CC[C@@H]1[C@@]24OO3 [ARTENIMOL] | 100 | 95 | – | 0.0148 | Not Active | 0.0141 | – | – | Not Active | Not Active | – | 0.28 | 1.41 | 87.9 | Not Active | 28.1 | – | 0.88 | – | – | IC90 (Leishmania donovani): inactive
CCN(CC)CCCC(C)Nc1ccnc2cc(Cl)ccc12 (stereo unspecified) [CHLOROQUINE] | – | – | – | – | – | – | – | – | – | – | – | – | > 14.9 | – | – | – | – | – | – | – | –
COc1cccc2c1C(=O)c1c(O)c3c(c(O)c1C2=O)C[C@@](O)(C(=O)CO)C[C@@H]3O[C@H]1C[C@H](N)[C@H](O)[C@H](C)O1 [DOXORUBICIN] | – | – | 2.04 | – | – | – | – | 1.96 | – | – | – | – | – | – | – | – | 1.73 | – | – | 1.29 | TC50 (Vero): Non-toxic; IC50 (SK-OV-3; Homo sapiens, SK-OV-3, 48 h, read-out: IC50): 2.04 µM
C[C@@H]1CC[C@H]2[C@@H](C)C(=O)O[C@@H]3O[C@@]4(C)CC[C@@H]1[C@]32OO4 [ARTEMISININ] | > 40 | > 51 | – | 0.0329 | Not Active | 0.0425 | – | – | Not Active | Not Active | – | 0.25 | > 1.68 | 40.7 | Not Active | 14.2 | – | – | – | – | IC50 (Candida albicans): Not Active; IC90 (Leishmania donovani): inactive
C[C@H]1[C@@H](OCC(CO[C@H]2O[C@@H]3O[C@@]4(C)CC[C@H]5[C@H](C)CC[C@@H]([C@H]2C)[C@@]35OO4)OS(C)(=O)=O)O[C@@H]2O[C@@]3(C)CC[C@H]4[C@H](C)CC[C@@H]1[C@@]24OO3 (stereo partly specified) | 542 | 542 | 0.28 | 0.0118 | Not Active | 0.0118 | 2.13 | – | Not Active | Not Active | Not Active | 1.42 | 6.4 | 22.8 | – | – | – | 4.27 | 55.5 | – | IC50 (SK-MEL; sk-mel): Not Active; IC50 (Pseudomonas aeruginosa): Not Active; IC50 (BT-549; bt-549): Not Active; IC50 (Escherichia coli): Not Active; TC50 [7]: Non-toxic
